According to ChEMBL document CHEMBL4014306, “Pyrazolopyrimidines as Potent Stimulators for Transient Receptor Potential Canonical 3/6/7 Channels” (J Med Chem, 2017):
Activity calls are given as the source filed them. The rule behind the calls is not given here.

Tests used:
Type in all cases: cell-based
[1] = target: Transient receptor potential cation channel subfamily V member 4 (Homo sapiens) (UniProt Q9HBA0); assay: Agonist activity at human TRPV4 expressed in HEK293 cells assessed as increase in intracellular calcium level at 33 uM measured for 2.5 mins by Fluo-8-AM dye based fluorescence assay
[2] = target: Transient receptor potential cation channel subfamily M member 8 (Mus musculus) (UniProt Q8R4D5); assay: Agonist activity at mouse TRPM8 expressed in HEK293 cells assessed as increase in intracellular calcium level at 33 uM measured for 2.5 mins by Fluo-8-AM dye based fluorescence assay
[3] = target: T1, Short transient receptor potential channel 5 (Homo sapiens) (UniProt Q9UL62); assay: Agonist activity at human TRPC5 expressed in HEK293 cells assessed as induction of membrane depolarization at 33 uM measured for 2.5 mins by FLIPR membrane potential dye-based fluorescence assay
T1 sequence (whole entry): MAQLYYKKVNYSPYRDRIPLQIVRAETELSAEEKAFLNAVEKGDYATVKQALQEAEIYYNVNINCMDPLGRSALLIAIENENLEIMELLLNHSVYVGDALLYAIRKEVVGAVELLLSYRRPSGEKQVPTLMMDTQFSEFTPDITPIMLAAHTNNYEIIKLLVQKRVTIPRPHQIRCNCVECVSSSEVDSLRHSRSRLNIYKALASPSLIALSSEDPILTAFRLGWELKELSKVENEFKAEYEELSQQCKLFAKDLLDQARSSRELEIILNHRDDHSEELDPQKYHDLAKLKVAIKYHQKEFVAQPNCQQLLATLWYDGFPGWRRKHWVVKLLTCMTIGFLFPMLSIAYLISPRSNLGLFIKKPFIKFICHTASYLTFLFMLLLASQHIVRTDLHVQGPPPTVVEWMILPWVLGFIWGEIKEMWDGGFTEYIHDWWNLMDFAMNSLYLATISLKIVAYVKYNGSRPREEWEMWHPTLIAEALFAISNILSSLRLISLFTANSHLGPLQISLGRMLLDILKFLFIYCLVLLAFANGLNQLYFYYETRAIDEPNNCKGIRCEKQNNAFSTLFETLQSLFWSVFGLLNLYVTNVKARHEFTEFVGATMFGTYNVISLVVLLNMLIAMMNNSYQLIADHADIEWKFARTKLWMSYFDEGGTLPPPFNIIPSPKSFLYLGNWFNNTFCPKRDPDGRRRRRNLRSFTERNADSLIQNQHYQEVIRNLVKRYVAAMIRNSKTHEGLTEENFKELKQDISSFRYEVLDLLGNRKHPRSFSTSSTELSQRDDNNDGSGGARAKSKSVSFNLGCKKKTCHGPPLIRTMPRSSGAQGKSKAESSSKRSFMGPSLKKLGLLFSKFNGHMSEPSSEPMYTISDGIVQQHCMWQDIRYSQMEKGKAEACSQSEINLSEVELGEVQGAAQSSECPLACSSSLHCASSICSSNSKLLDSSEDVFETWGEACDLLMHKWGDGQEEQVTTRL

[4] = target: T2, Short transient receptor potential channel 6 (Mus musculus) (UniProt Q61143); assay: Antagonist activity at mouse TRPC6 expressed in HEK293 cells co-expressing Gq11-PLCbeta fused M5 receptor assessed as channel desensitization at 20 to 100 uM at +80 mV in presence of 0.1 mM Ca2+ by whole cell patch-clamp method
T2 sequence (whole entry): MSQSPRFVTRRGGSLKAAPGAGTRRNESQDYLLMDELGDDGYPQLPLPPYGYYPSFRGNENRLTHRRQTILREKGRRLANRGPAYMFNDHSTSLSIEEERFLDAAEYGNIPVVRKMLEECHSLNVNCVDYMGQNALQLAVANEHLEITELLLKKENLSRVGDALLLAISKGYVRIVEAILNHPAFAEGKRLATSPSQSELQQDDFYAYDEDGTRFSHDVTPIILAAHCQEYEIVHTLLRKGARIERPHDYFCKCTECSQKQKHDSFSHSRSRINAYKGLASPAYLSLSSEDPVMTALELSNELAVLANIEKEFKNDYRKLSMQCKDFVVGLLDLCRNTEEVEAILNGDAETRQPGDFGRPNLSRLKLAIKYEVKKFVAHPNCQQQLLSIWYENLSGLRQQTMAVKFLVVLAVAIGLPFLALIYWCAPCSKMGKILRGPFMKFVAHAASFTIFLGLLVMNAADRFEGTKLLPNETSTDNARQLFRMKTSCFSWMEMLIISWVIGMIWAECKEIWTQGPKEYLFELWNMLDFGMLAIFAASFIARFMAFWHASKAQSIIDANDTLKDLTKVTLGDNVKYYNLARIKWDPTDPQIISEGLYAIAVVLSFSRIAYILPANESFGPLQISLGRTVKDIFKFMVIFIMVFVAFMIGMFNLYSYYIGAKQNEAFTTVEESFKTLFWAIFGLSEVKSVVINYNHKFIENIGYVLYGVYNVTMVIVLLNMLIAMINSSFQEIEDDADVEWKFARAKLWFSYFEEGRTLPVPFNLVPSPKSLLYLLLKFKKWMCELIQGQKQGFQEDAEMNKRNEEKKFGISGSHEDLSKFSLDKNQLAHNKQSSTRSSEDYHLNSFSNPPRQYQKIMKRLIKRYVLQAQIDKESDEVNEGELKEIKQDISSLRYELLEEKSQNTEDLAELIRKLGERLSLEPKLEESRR
Procedure, shortened: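 Whole-cell clamp of TRPC6/M5 or TRPC7 HEK293 cells with 0.1 mM Ca2+ bath and 400 nM free Ca2+ pipette. Ramps +100 to −100 mV every 1 s. Increasing concentrations given consecutively by perfusion (TRPC6 highest 20–100 μM; TRPC7 up to 30 μM). Currents at positive and negative potentials followed for desensitization.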

Transient receptor potential cation channel subfamily M member 8 (Mus musculus), sequence (Q8R4D5 whole entry): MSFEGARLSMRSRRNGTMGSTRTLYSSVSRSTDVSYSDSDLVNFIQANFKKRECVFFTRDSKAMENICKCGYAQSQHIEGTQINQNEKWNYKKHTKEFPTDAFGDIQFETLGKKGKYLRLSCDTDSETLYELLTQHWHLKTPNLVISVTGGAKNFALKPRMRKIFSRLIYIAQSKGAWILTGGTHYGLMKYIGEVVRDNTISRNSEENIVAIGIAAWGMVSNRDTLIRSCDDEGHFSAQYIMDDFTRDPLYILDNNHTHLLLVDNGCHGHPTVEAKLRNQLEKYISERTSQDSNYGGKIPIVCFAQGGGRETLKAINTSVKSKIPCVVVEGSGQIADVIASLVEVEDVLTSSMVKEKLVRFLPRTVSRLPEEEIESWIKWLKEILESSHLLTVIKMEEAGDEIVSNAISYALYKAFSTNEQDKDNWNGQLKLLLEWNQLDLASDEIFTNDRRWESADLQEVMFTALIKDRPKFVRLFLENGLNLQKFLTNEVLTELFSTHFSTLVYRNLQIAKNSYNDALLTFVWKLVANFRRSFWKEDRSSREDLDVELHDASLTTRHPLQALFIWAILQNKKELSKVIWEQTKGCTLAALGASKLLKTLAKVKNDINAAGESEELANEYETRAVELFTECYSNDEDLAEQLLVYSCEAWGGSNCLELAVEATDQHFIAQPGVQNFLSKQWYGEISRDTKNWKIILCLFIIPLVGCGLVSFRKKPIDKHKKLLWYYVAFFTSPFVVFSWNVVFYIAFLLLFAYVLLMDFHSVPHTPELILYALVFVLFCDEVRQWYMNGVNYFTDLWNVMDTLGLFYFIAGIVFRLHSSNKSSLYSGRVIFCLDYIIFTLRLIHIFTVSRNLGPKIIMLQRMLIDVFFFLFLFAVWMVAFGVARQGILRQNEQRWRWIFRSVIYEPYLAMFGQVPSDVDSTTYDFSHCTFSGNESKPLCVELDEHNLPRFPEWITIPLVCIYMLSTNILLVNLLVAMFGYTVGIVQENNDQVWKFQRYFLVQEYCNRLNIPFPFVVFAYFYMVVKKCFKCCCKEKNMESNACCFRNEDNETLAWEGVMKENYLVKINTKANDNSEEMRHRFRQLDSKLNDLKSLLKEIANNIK
Transient receptor potential cation channel subfamily V member 4 (Homo sapiens), sequence (Q9HBA0 whole entry): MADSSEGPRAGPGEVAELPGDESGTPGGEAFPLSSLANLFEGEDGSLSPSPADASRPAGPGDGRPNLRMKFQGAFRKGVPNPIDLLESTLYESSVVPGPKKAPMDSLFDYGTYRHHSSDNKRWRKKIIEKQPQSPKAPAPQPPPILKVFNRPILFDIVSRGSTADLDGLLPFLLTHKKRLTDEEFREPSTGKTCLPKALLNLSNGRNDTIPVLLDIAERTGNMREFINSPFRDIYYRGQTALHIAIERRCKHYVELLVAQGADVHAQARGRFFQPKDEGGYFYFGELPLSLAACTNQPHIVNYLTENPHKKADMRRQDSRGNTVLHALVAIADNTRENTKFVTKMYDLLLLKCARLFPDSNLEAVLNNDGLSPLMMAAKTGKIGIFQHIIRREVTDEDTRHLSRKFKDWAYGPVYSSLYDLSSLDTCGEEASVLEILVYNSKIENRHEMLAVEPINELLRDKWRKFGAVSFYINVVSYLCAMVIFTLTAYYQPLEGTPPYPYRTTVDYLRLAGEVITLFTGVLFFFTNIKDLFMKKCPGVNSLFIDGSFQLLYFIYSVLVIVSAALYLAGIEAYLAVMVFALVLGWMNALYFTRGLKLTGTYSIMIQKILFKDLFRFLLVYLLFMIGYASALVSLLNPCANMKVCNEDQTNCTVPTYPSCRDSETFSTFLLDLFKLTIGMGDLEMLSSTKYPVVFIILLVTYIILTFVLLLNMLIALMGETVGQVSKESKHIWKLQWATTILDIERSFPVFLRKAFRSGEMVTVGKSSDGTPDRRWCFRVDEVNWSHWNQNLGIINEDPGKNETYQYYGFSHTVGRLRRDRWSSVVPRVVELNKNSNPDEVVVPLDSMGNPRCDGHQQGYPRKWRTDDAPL

Activity [1]	Activity [2]	Activity [3]	Structure (SMILES)	Activity [4]
inactive	inactive	inactive	Cc1nn2c(O)cc(C3CCN(C(=O)OCc4ccccc4)CC3)nc2c1-c1ccc(Cl)cc1	inactive
inactive	inactive	inactive	CCOC(=O)N1CCC(c2cc(O)n3nc(C)c(-c4ccc(C(F)(F)F)cc4)c3n2)CC1	inactive
inactive	inactive	inactive	Cc1nn2c(O)cc(C3CCN(C(=O)OCc4ccccc4)CC3)nc2c1-c1ccc(F)cc1	inactive

Structure (SMILES)	Activity [1]	Activity [2]	Activity [3]	Activity [4]
CCOC(=O)N1CCC(c2cc(O)n3nc(C)c(-c4ccc(F)cc4)c3n2)CC1	inactive	inactive	inactive	inactive
